Results as given in ChEMBL document CHEMBL1149394, “Guiding farnesyltransferase inhibitors from an ECLiPS library to the catalytic zinc” (Bioorg Med Chem Lett, 2006).

Key:
[1] = molecular target: T1, Protein farnesyltransferase (Homo sapiens, UniProt P49354+P49356); assay: Inhibitory activity against farnesyltransferase quantified by SPA assay; assay type: protein-complex assay
[2] = molecular target: T1, Protein farnesyltransferase; assay: Inhibitory activity against Ha-Ras processing in COS7 cells; assay type: functional, cell-based, COS-7
[3] = system: Liver microsomes; assay: Metabolic stability in rat liver microsome; assay type: ADME
Procedure, shortened: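 Rat liver microsomes (cytochrome P450 content 6.7 µM) incubated 60 min at 37 °C with compound at 10 µM, KPi pH 7.4 and freshly prepared NADPH, in 1.0 ml final. Read-out is percent of compound remaining.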

[4] = molecular target: Geranylgeranyl transferase type I (Homo sapiens, UniProt P49354+P53609); assay: Inhibitory activity against Geranylgeranyltransferase 1; assay type: protein-complex assay
[5] = molecular target: T1, Protein farnesyltransferase; assay: Inhibitory activity against Farnesyltransferase quantified by modified SPA assay with improved sensitivity; assay type: protein-complex assay
Procedure, shortened: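 Scintillation proximity assay, high-sensitivity version. Purified FTase (30 pM final) was pre-incubated with inhibitor or DMSO control (5% v/v final) for 15 min at room temperature. The reaction was started with biotin-CVLS (100 nM final) and run for 60 min at 37 °C. It was quenched with a cold suspension of 250 mM EDTA pH 8.0, 0.5% BSA and SPA beads, then the IC50 was determined.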

[6] = Bioavailability in mice; assay type: ADME, organism-based; conditions: mouse, in vivo
[7] = Cmax in mice at 10 mg/kg, po; assay type: ADME, organism-based; design: dose 10 mg/kg, route oral; conditions: mouse, in vivo
[8] = system: Mus musculus; assay: AUC in mice at 10 mg/kg, po; assay type: ADME, organism-based, Plasma; design: dose 10 mg/kg, route oral; conditions: in vivo

Row | Compound | IC50 [1] | IC50 [2] | also measured
1 | Cc1noc(C)c1CNC(=O)C1CN(C2c3ccc(Cl)cc3CCc3cc(Br)cnc32)CCN1C(=O)NC1CCCCC1 (configuration not stated) | 760 nM | – | –
2 | CC(C)(C)NC(=O)N1CCN(C2c3ccc(Cl)cc3CCc3cc(Br)cnc32)CC1C(=O)NCc1cccnc1 (configuration not stated) | 15 nM | 54 nM | –
3 | O=C(NCc1cccnc1)C1CN(C2c3ccc(Cl)cc3CCc3cc(Br)cnc32)CCN1C(=O)NC1CCCC1 (configuration not stated) | 14 nM | 28 nM | –
4 | CCOCC(=O)N1CCN(C2c3ccc(Cl)cc3CCc3cc(Br)cnc32)CC1C(=O)NCc1cccnc1 (configuration not stated) | 21 nM | 160 nM | –
5 | O=C(NCc1cccnc1)C1CN(C2c3ccc(Cl)cc3CCc3cc(Br)cnc32)CCN1C(=O)C1CCCCCC1 (configuration not stated) | 12 nM | 85 nM | –
6 | CC(C)CNC(=O)N1CCN(C2c3ccc(Cl)cc3CCc3cc(Br)cnc32)CC1C(=O)NCc1cccnc1 (configuration not stated) | 8 nM | 52 nM | –
7 | O=C(NCCCn1ccnc1)C1CN(C2c3ccc(Cl)cc3CCc3cc(Br)cnc32)CCN1C(=O)NC1CCCCC1 (stereo in doubt; 41a) | 2 nM | 1.2 nM | Stability [3]: > 95%; IC50 [4]: 22000 nM; IC50 [5]: 0.1 nM
8 | CC(=O)CCCC(=O)N1CCN(C2c3ccc(Cl)cc3CCc3cc(Br)cnc32)CC1C(=O)NCc1cccnc1 (configuration not stated) | 8.4 nM | 54 nM | –
9 | O=C(O)CCCC(=O)N1CCN(C2c3ccc(Cl)cc3CCc3cc(Br)cnc32)CC1C(=O)NCc1cccnc1 (configuration not stated) | 7 nM | > 200 nM | –
10 | COC(=O)CCCCC(=O)N1CCN(C2c3ccc(Cl)cc3CCc3cc(Br)cnc32)CC1C(=O)NCc1cccnc1 (configuration not stated) | 7.9 nM | 62 nM | –
11 | O=C(NCc1cccnc1)C1CN(C2c3ccc(Cl)cc3CCc3cc(Br)cnc32)CCN1C(=O)C1CCCC1 (configuration not stated) | 17 nM | 65 nM | –
12 | CN(C)C(=O)CCC(=O)N1CCN(C2c3ccc(Cl)cc3CCc3cc(Br)cnc32)CC1C(=O)NCc1cccnc1 (configuration not stated) | 13 nM | 11 nM | –
13 | CCCCC(=O)N1CCN(C2c3ccc(Cl)cc3CCc3cc(Br)cnc32)CC1C(=O)Nc1cnccn1 (configuration not stated) | 190 nM | 570 nM | –
14 | O=C(NCc1cccnc1)C1CN(C2c3ccc(Cl)cc3CCc3cc(Br)cnc32)CCN1C(=O)NCC1CCCCC1 (configuration not stated) | 10 nM | 53 nM | –
15 | CCCCC(=O)N1CCN(C2c3ccc(Cl)cc3CCc3cc(Br)cnc32)CC1C(=O)NCc1ccc[n+]([O-])c1 (configuration not stated) | – | > 200 nM | –
16 | CCCCNC(=O)N1CCN(C2c3ccc(Cl)cc3CCc3cc(Br)cnc32)CC1C(=O)NCc1cccnc1 (configuration not stated) | 9.1 nM | 45 nM | –
17 | CC(C)(C)OC(=O)N1CCN(C2c3ccc(Cl)cc3CCc3cc(Br)cnc32)CC1C(=O)NCc1cccnc1 (configuration not stated) | 22 nM | > 200 nM | –
18 | CC(=O)CCC(=O)N1CCN(C2c3ccc(Cl)cc3CCc3cc(Br)cnc32)CC1C(=O)NCc1cccnc1 (configuration not stated) | 11 nM | 47 nM | –
19 | O=C(NCCCn1ccnc1)C1CN(C2c3ccc(Cl)cc3CCc3cc(Br)cnc32)CCN1C(=O)NC1CCCCC1 (stereo in doubt; 41b) | 1.5 nM | 0.56 nM | bioavailability [6]: 10.6%; Cmax [7]: 2550 nM; AUC [8]: 1660 ng·h/mL; IC50 [4]: > 10000 nM
20 | O=C(NCc1cccnc1)C1CN(C2c3ccc(Cl)cc3CCc3cc(Br)cnc32)CCN1C(=O)NC1CCCCC1 (configuration not stated) | 5.5 nM | 8.6 nM | –
21 | COCCC(=O)N1CCN(C2c3ccc(Cl)cc3CCc3cc(Br)cnc32)CC1C(=O)NCc1cccnc1 (configuration not stated) | 20 nM | 100 nM | –
22 | CC(C)(C)CC(=O)N1CCN(C2c3ccc(Cl)cc3CCc3cc(Br)cnc32)CC1C(=O)NCc1cccnc1 (configuration not stated) | 12 nM | 120 nM | –

Row | Compound | IC50 [1] | IC50 [2] | also measured
23 | Cn1cncc1CCNC(=O)C1CN(C2c3ccc(Cl)cc3CCc3cc(Br)cnc32)CCN1C(=O)NC1CCCCC1 (configuration not stated) | 7.3 nM | 13 nM | –
24 | O=C(NCc1cccnc1)C1CN(C2c3ccc(Cl)cc3CCc3cc(Br)cnc32)CCN1C(=O)CCC1CCCCC1 (configuration not stated) | 20 nM | 38 nM | –
25 | CC(C)CC(=O)N1CCN(C2c3ccc(Cl)cc3CCc3cc(Br)cnc32)CC1C(=O)NCc1cccnc1 (configuration not stated) | 7.3 nM | 50 nM | –
26 | O=C(NCCc1c[nH]cn1)C1CN(C2c3ccc(Cl)cc3CCc3cc(Br)cnc32)CCN1C(=O)NC1CCCCC1 (configuration not stated) | 7 nM | 18 nM | –
27 | O=C(NCCCc1c[nH]cn1)C1CN(C2c3ccc(Cl)cc3CCc3cc(Br)cnc32)CCN1C(=O)NC1CCCCC1 (configuration not stated) | 13 nM | 9.7 nM | –
28 | CCCCC(=O)N1CCN(C2c3ccc(Cl)cc3CCc3cc(Br)cnc32)CC1C(=O)NCc1c[nH]cn1 (configuration not stated) | 45 nM | 210 nM | –
29 | CCCCC(=O)N1CCN(C2c3ccc(Cl)cc3CCc3cc(Br)cnc32)CC1C(=O)NCc1cccnc1 (configuration not stated) | 5.7 nM | 64 nM | –
30 | Cn1cnc(CCNC(=O)C2CN(C3c4ccc(Cl)cc4CCc4cc(Br)cnc43)CCN2C(=O)NC2CCCCC2)c1 (configuration not stated) | 26 nM | 91 nM | –
31 | O=C(NCc1cccnc1)C1CN(C2c3ccc(Cl)cc3CCc3cc(Br)cnc32)CCN1C(=O)NC1CCCCCC1 (configuration not stated) | 9.1 nM | 52 nM | –
32 | Cc1ccc(CNC(=O)C2CN(C3c4ccc(Cl)cc4CCc4cc(Br)cnc43)CCN2C(=O)NC2CCCCC2)cn1 (configuration not stated) | 61 nM | 550 nM | –
33 | O=C(NCCCn1ccnc1)C1CN(C2c3ccc(Cl)cc3CCc3cc(Br)cnc32)CCN1C(=O)NC1CCCCC1 (stereo in doubt; 41) | 4.5 nM | 4.2 nM | –
34 | CCCCCC(=O)N1CCN(C2c3ccc(Cl)cc3CCc3cc(Br)cnc32)CC1C(=O)NCc1cccnc1 (configuration not stated) | 8 nM | 75 nM | –
35 | CCCCC(=O)N1CCN(C2c3ccc(Cl)cc3CCc3cc(Br)cnc32)CC1C(=O)Nc1cccnc1 (configuration not stated) | 18 nM | 100 nM | –
36 | O=C(Nc1nncs1)C1CN(C2c3ccc(Cl)cc3CCc3cc(Br)cnc32)CCN1C(=O)NC1CCCCC1 (configuration not stated) | 490 nM | > 10000 nM | –
37 | CCCCC(=O)N1CCN(C2c3ccc(Cl)cc3CCc3cc(Br)cnc32)CC1C(=O)NCc1ncc[nH]1 (configuration not stated) | 80 nM | > 200 nM | –
38 | O=C(NCc1cccnc1)C1CN(C2c3ccc(Cl)cc3CCc3cc(Br)cnc32)CCN1C(=O)NC1CC1 (configuration not stated) | 51 nM | 260 nM | –
39 | CC(=O)CCCCC(=O)N1CCN(C2c3ccc(Cl)cc3CCc3cc(Br)cnc32)CC1C(=O)NCc1cccnc1 (configuration not stated) | 8 nM | 49 nM | –
40 | CCCCC(=O)N1CCN(C2c3ccc(Cl)cc3CCc3cc(Br)cnc32)CC1C(=O)NCCc1c[nH]cn1 (configuration not stated) | – | 60 nM | –
41 | O=C(NCCCN1CCCC1=O)C1CN(C2c3ccc(Cl)cc3CCc3cc(Br)cnc32)CCN1C(=O)NC1CCCCC1 (configuration not stated) | 14 nM | 20 nM | –
42 | CCCNC(=O)N1CCN(C2c3ccc(Cl)cc3CCc3cc(Br)cnc32)CC1C(=O)NCc1cccnc1 (configuration not stated) | 19 nM | 59 nM | –
43 | CCCCC(=O)N1CCN(C2c3ccc(Cl)cc3CCc3cc(Br)cnc32)CC1C(=O)Nc1cc(C)no1 (configuration not stated) | 560 nM | > 4500 nM | –
44 | CC(C)NC(=O)N1CCN(C2c3ccc(Cl)cc3CCc3cc(Br)cnc32)CC1C(=O)NCc1cccnc1 (configuration not stated) | 47 nM | 140 nM | –
